Bioassay records: PubChem, several laboratories
CHOP inhibitor: blocks CHOP induction under ER stress | 220,000 compounds, 3.8% hits | CHO-K1 CHOP-promoter luciferase, tunicamycin-induced, 15-18 h | inhibition, % at 10 µM;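 active = compounds that reduced the stress-induced luciferase reporter signal by more than about 70% of percent inhibition, limit read from the data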;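 also: 0% = tunicamycin plus vehicle and 100% = wells without tunicamycin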
MPTP inh: blocks calcium-induced mitochondrial swelling; isolated mouse mitochondria, Ca2+ swelling absorbance, 30 min; inhibition, % at 10 µM; 360,000 compounds, 1.4% hits; AID 602449;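 active = inhibition of 50% or more, scaled per plate between neutral and stimulator controls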;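 also: 0% = DMSO wells given calcium and 100% = 1 mM EGTA wells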
GRIN3A LBD mod: modulators (binders) of human NR3A ligand-binding domain. NR3A LBD differential scanning fluorimetry, Tm shift; 0% = protein alone, 100% = glycine-bound protein. Tm shift relative to glycine control, % at 25 µM. 340,000 compounds, 2.5% hits. AID 1259313;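 active = melting temperature shift of at least 10% of the positive control shift, at one fixed dose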
EBV gp42 inh: inhibitors of Epstein-Barr virus glycoprotein 42; 220,000 compounds, 0.42% hits; Q1HVG2; Fluorescence polarization binding assay, mP read-out; inhibition, % (tested at 21.74 µM); AID 1085; in the data active = inhibition above about 50%
Target sequence (Q1HVG2 whole entry, looked up): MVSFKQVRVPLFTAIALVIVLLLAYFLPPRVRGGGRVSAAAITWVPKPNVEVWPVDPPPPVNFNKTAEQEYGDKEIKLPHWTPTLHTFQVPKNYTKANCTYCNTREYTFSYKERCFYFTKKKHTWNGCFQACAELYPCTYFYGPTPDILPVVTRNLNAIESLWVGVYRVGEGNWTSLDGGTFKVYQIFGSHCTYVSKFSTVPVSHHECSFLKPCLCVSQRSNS
Tb MetRS inh: blocks T. brucei methionyl-tRNA synthetase activity; inhibition, % at 11.9 µM; 360,000 compounds, 0.4% hits; purified T. brucei MetRS, ATP depletion, Kinase-Glo luminescence;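 active = inhibition above a per-plate cutoff of the control wells' mean inhibition plus 3 SD, cut at about 5.5% in these data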;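 also: 0% = DMSO wells median and 100% = median of wells with control inhibitor compound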
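Assay system: T. brucei methionyl-tRNA synthetase, purified | Medium: HEPES buffer with MgCl2, KCl, DTT, spermine, BSA, pyrophosphatase | Compound: 11.9 µM single point | Incubation: 15 min enzyme-compound preincubation, 2 h reaction, 10 min detection, 25 °C | Measured by: Kinase-Glo luciferase luminescence reporting remaining unconsumed ATP | Measure: % inhibition normalized to control-well medians | Replication: Singlicate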
WT yeast gro inh: growth inhibition of WT yeast, mitochondrial fusion screen; mitochondrial fusion phenotypic screen, WT strain; 190,000 compounds, 2.1% hits; inhibition, % at 10 µM; in the data active = inhibition above about 58%; tested in S. cerevisiae
* marks the source's active call; other numbers are inactive results; · = no result given. Most compounds without a hit are left out; they make up all but 6.4% or so of the library.

SMILES	CHOP inhibitor	MPTP inh	GRIN3A LBD mod	EBV gp42 inh	Tb MetRS inh	WT yeast gro inh
CC(C)Cc1cc(C(=O)N2N=C(C(F)F)CC2(O)C(F)F)c2ccccc2n1 (stereo not drawn)	32	35	-4	19	-1	9
COCCOc1ccc(C(F)(F)F)cc1Nc1nc2ccccc2o1	88*	2	-1	-6	-1	1
COc1ccc(C2C=C(c3cccs3)Nc3nc(CCCO)nn32)cc1 (stereo not drawn)	16	·	·	151*	·	-5
O=C(NCc1cccs1)c1noc2c1CCCC2	·	1	11*	-1	0	-12
Oc1cccc(Nc2ncnc3c2oc2ccccc23)c1	·	0	22*	·	0	·
Cn1c(NCCCO)nc2c(c1=O)C1(CCCCC1)Cc1ccccc1-2	47	1	1	-1	-1	60*
COc1ccc(NC(=O)Cn2ncc(Cl)c(Cl)c2=O)cc1S(=O)(=O)N1CCOCC1	-56	1	2	61*	-1	-6
Cc1cccc(NC(=O)c2ccc(S(=O)(=O)N3CCCCC3)cc2)n1	0	-1	0	-7	0	12
Cc1csc2c(N3CCC(C(=O)O)CC3)ncnc12	22	2	1	-6	-1	·
N#CCCn1cc(C(CC(=O)c2ccc(Br)cc2)C(=O)O)c2ccccc21 (stereo not drawn)	-3	-1	-2	-8	0	-11
CCCc1ncc(C(O)c2cccc3ccccc23)n1C (stereo not drawn)	29	-3	12*	-7	0	-5
COc1cc(-c2nc3cnccn3c2Nc2ccc(C)cc2)ccc1O	-11	0	-1	-5	0	-11
Cc1noc(C)c1C(=O)OCC(=O)NC(=O)NC12CC3CC(CC(C3)C1)C2	81*	1	-3	-12	0	-4
O=C(N/C(=N\O)c1ccccc1)Nc1ccc(Cl)cc1	-13	0	23*	-7	0	6
Cc1nnc(SCC(=O)Nc2cc(C(C)(C)C)nn2-c2ccccc2)s1	35	0	-3	-10	0	-1
CC1CC2=C(NC(=S)NC2c2cccc(F)c2)/C(=C/c2cccc(F)c2)C1 (stereo not drawn)	86*	-4	2	5	-1	61*
N#C/C(=C\c1cccc(NC(=O)c2ccccc2Cl)c1)C(=O)NCCc1ccccc1	-25	3	1	-16	0	84*
O=C(NCc1ccccc1)c1ccc2c(c1)OCCO2	-25	2	1	-15	-1	6
CCOc1ccc(NC(=S)N(CCOC)C2CCN(C(C)C)CC2)cc1	·	3	10*	·	-2	·
C=CCn1c(NS(=O)(=O)c2ccccc2)c(S(=O)(=O)c2ccc(C)cc2)c2nc3ccccc3nc21	6	1	11*	18	-1	3
Cc1[nH]n(-c2cccc3ccccc23)c(=O)c1/C=N/c1sc2c(c1C#N)CCC2	13	0	-10	-9	-2	-4
O=C(COc1ccc2ccc(=O)oc2c1)NCCCn1ccnc1	·	-2	-5	·	0	·
COc1ccc(C(=O)N/N=C/c2cc3ccccc3[nH]c2=S)cc1	15	1	3	4	0	8
CN(/N=C/c1ccc(-c2ccc([N+](=O)[O-])cc2)o1)c1ccccc1	·	8	13*	·	0	·
Fc1ccccc1N1CCN(Cc2nc(-c3ccc(Cl)cc3Cl)no2)CC1	-3	34	20*	-7	0	5
SMILES	CHOP inhibitor	MPTP inh	GRIN3A LBD mod	EBV gp42 inh	Tb MetRS inh	WT yeast gro inh
Cc1ccc(F)cc1CNC(=O)C1CCC(=O)N(CCCN2CCCC2=O)C1 (stereo not drawn)	·	-2	13*	·	0	·
O=C(COC(=O)c1cc(S(=O)(=O)N2CCOCC2)ccc1Cl)NC1CCCCC1	·	0	·	·	0	·
CCOC(=O)c1ccc(CNC(=O)Cn2nnc(-c3ccccc3F)n2)o1	-3	5	0	-4	-2	-1
CCOC(=O)C1C(c2ccccc2O)NC(=O)NC1(O)C(F)(F)F (stereo not drawn)	·	2	3	·	0	·
CC(C)(C)c1ccc(/C=N/NC(=S)Nc2cccnc2)cc1	13	·	·	5	·	60*
O=C(/C=C/c1ccc(Cl)cc1Cl)Nc1ccncc1	46	42	32*	-13	3	40
C(=C\c1ccco1)/c1ccc2ccccc2n1	-10	4	-5	42	0	·
CCOc1ccc(C(=O)Nc2ccc(NC(=O)c3ccccc3)cc2)cc1Br	·	1	29*	·	-1	·
COc1cccc(C2C3CN(C)CC=C3C(C#N)=C(N)C2(C#N)C#N)c1OC (stereo not drawn)	2	-2	0	78*	0	0
Cc1cc(NC(=O)COc2ccc(F)c(Cl)c2)no1	·	1	0	·	0	·
COc1ccc(CCNc2oc(COc3ccccc3Cl)nc2C#N)cc1OC	33	2	-11	0	0	19
COC(=O)c1ccc(N2Cc3ccccc3/C2=N\C(=O)Nc2ccccc2)cc1	15	0	-1	-14	0	-35
Nc1cc(Cl)nc(N/N=C/c2ccc([N+](=O)[O-])cc2)n1	3	0	21*	-3	-1	1
COc1cccc(S(=O)(=O)N2CCN(Cc3ccc4c(c3)OCO4)CC2)c1	·	2	14*	·	0	·
O=C(CCCOc1ccccc1)Nc1ccc(Cl)cn1	72*	1	-2	5	0	-16
COc1ccc(C2CC(=O)Oc3c(C(C)C)ccc(C)c32)cc1 (stereo not drawn)	·	-2	13*	·	-2	·
CCC(=O)N(Cc1cc2cc(OC)ccc2[nH]c1=O)c1ccccc1OC	·	-1	·	·	0	·
CCOC(=O)c1c(-c2ccc(C)o2)csc1NC(=S)NC(=O)c1cccs1	-22	4	18*	-15	0	20
O=C(COc1cc(Cl)c(Cl)cc1Cl)Nc1ccc([N+](=O)[O-])cc1Cl	4	1	10*	-7	0	·
O=C(O)CCN1C(=O)/C(=C\c2cccc(OCC(=O)Nc3ccc(Cl)cc3)c2)SC1=S	5	39	-7	2	2	·
